Source: PubChem
TNAP act hi DEA: TNAP activators at high phosphate acceptor level, primary screen, biochemical, luminescence, uHTS | purified TNAP, CDP-star luminescence, 1 M DEA, 30 min; active compounds read high; 0 = EDTA background, 1 = DMSO-only activity | AID 1136, 2008 | Alkaline phosphatase, tissue-nonspecific isozyme (Homo sapiens), P05186 | 200,000 tested, under 10 active | activation factor at 20 µM;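 active means activation factor at least 2 at 20 µM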
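Measured by: Luminescent substrate turnover signal | Test system: Human TNAP | Input: TNAP 1/800 final | Dosing: 20 µM single point | Schedule: 30 min, room temperature | Controls: EDTA wells as negative control, DMSO wells as positive control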
PMI act hi M6P: human PMI activators, high substrate, primary screen, biochemical, fluorescence intensity, near-saturating mannose 6-phosphate. Mannose-6-phosphate isomerase (Homo sapiens), P34949. actives 0.34% (n = 190,000). activation factor at 20 µM. AID 1216, 2008. coupled PMI enzyme assay, resazurin fluorescence, 20 min; active compounds read high; 1 = untreated enzyme, 0 = substrate-free blank;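 active means activation factor of 2 or more at 20 µM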
Target sequence (P34949 whole entry, looked up): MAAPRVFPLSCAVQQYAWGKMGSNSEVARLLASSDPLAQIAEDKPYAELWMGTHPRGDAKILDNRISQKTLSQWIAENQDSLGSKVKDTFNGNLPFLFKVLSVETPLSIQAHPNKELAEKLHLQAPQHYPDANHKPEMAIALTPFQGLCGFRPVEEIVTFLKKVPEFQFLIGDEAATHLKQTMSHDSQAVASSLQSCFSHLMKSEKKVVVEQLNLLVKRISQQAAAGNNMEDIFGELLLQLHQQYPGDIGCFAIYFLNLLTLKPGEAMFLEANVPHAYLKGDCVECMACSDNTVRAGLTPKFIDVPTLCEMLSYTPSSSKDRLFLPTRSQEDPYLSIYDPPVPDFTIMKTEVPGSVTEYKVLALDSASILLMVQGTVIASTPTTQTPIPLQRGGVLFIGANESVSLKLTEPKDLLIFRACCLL
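Test system: Human PMI in coupled enzyme assay | Input: 15 ng/mL PMI | Medium: HEPES-buffered pH 7.4 with magnesium and detergent | Compound: One concentration, 20 µM, in 1% DMSO | Incubation: Enzyme reaction with compound 20 min at room temperature | Detection: Diaphorase-driven resazurin-to-resorufin fluorescence, excitation 544, emission 590 nm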
TNAP inh noacc: human TNAP enzyme inhibitors, primary screen, biochemical, luminescent, no phosphate acceptor, uHTS | Alkaline phosphatase, tissue-nonspecific isozyme (Homo sapiens), P05186 | AID 1012, 2008 | inhibition, % at 20 µM | purified TNAP, CDP-star luminescence, 30 min | actives 0.26% (n = 200,000);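 active means tissue-nonspecific alkaline phosphatase inhibition above about 50% at 20 µM in the single-dose screen, limit read from the data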;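 further: 0% = DMSO negative control and 100% = EDTA positive control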
PMI activator: activators of human PMI, primary screen, biochemical, fluorescence intensity, near-Km mannose 6-phosphate. purified human PMI, coupled resazurin fluorescence, 20 min; active compounds read high; 1 = vehicle control, 0 substrate-free wells. activation factor at 20 µM. actives 0.005% (n = 190,000). AID 1214, 2008;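 active means activation factor of 2 or more at 20 µM, relative to plate controls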
TNAP inh hiacc: human TNAP enzyme inhibitors, primary screen, biochemical, luminescent, high phosphate acceptor level, uHTS; inhibition, % at 20 µM; purified TNAP, CDP-star luminescence, 1 M DEA; actives 0.03% (n = 200,000);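 active means over 50% inhibition of tissue-nonspecific alkaline phosphatase at 20 µM in the single-dose screen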;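 further: plate controls were DMSO wells for no effect and EDTA-quenched wells as full inhibition for full effect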
* marks the source's active call; other numbers are inactive results. Rows were chosen to be rich in hits. Some 0.64% of all compounds tested hit in one or more screens of this group.

O=C(CSc1ncccc1C(=O)O)c1ccc2ccccc2c1 was read as TNAP act hi DEA 1, PMI act hi M6P 1.3, TNAP inh noacc -9.7, PMI activator 1.2 and TNAP inh hiacc -4.0.
`CCCCCCCCC(=O)N/N=C(\C)c1cccnc1` gave TNAP act hi DEA 1, PMI act hi M6P 2.3*, TNAP inh noacc 1.7, PMI activator 1.5 and TNAP inh hiacc 0.3.
Screening Cc1cccc2nc(CSc3nc4ccc([N+](=O)[O-])cc4[nH]3)c(Br)n12 returned TNAP act hi DEA 1, PMI act hi M6P 1.2, TNAP inh noacc -93.8, PMI activator 1 and TNAP inh hiacc -2.3.
COc1ccc(OC)c(S(=O)(=O)Nc2cccnc2)c1 was read as TNAP act hi DEA 0.3, PMI act hi M6P 1, TNAP inh noacc 86.4*, PMI activator 1 and TNAP inh hiacc 74.8*.
For COc1ccc(C(=O)N/N=C/c2cc3ccccc3[nH]c2=S)cc1 the results were TNAP act hi DEA 1, PMI act hi M6P 2*, TNAP inh noacc 9.9, PMI activator 1.7 and TNAP inh hiacc 1.9.
For COc1ccc(/C=C/C(=O)c2ccc(C)c([N+](=O)[O-])c2)cc1O the results were TNAP act hi DEA 0.8, PMI act hi M6P 0.7, TNAP inh noacc 12.8, PMI activator 0.8 and TNAP inh hiacc 24.9.
Screening CC(C(=O)N1CCCC1)N1CCN(c2ccccc2O)CC1 (stereo not drawn) returned TNAP act hi DEA 1, PMI act hi M6P 0.8, TNAP inh noacc -10.2, PMI activator 1 and TNAP inh hiacc -4.2.
Screening O=C1C2CC=CCC2C(=O)N1Cc1ccccc1 (stereo not drawn) returned TNAP act hi DEA 1, PMI act hi M6P 1, TNAP inh noacc -9.2, PMI activator 1 and TNAP inh hiacc -2.7.
Cc1ccccc1C(=O)NNC(=O)CSc1nc(-c2ccccc2)cc(=O)[nH]1 was read as TNAP act hi DEA 1, PMI act hi M6P 1.1, TNAP inh noacc 74.9*, PMI activator 1.1 and TNAP inh hiacc -4.1.
CC1CCCC2(C1)NC(=S)N(c1ccccc1)N2 (stereo not drawn) was read as TNAP act hi DEA 1, PMI act hi M6P 2.7*, TNAP inh noacc -6.0, PMI activator 1.5 and TNAP inh hiacc -0.1.
Screening O=C(O)C/C=C(\NC(=O)OCc1ccccc1)C(=O)OCc1ccccc1 returned TNAP act hi DEA 1.1, PMI act hi M6P 2.6*, TNAP inh noacc 1.2, PMI activator 1.9 and TNAP inh hiacc -5.8.
For Cc1cc(C)c2c(-n3cccc3)n[nH]c2n1 the results were TNAP act hi DEA 1, PMI act hi M6P 1, TNAP inh noacc 68.4*, PMI activator 1 and TNAP inh hiacc -1.4.
Screening Cc1ccc(N2NC3(CCN(C(N)=O)CC3)NC2=O)cc1 returned TNAP act hi DEA 1, PMI act hi M6P 2.3*, TNAP inh noacc -8.9, PMI activator 1.6 and TNAP inh hiacc -3.1.
COc1ccc(/C=C(/NC(=O)c2cccc([N+](=O)[O-])c2)C(=O)O)cc1 was read as TNAP act hi DEA 1, PMI act hi M6P 2*, TNAP inh noacc -17.6, PMI activator 1.7 and TNAP inh hiacc -3.8.
For COc1ccc2c(c1)C1(Nc3ccccc3-c3nc4ccccc4n31)C(=O)N2C (stereo not drawn) the results were TNAP act hi DEA 1, PMI act hi M6P 1.1, TNAP inh noacc -5.7, PMI activator 1.1 and TNAP inh hiacc -3.4.
O=C(c1ccco1)N1CCN(S(=O)(=O)N2CCOCC2)CC1 was read as TNAP act hi DEA 1.1, PMI act hi M6P 1, TNAP inh noacc -7.8, PMI activator 1 and TNAP inh hiacc -5.1.
For COc1ccc(C(=O)N2CCNC(=O)C2CC(=O)Nc2ccc(C)cc2)cc1 (stereo not drawn) the results were TNAP act hi DEA 1, PMI act hi M6P 0.9, TNAP inh noacc -2.9, PMI activator 0.9 and TNAP inh hiacc -3.3.
For C=CCn1c(O)c(N=Nc2ccccc2C)c2ccccc21 the results were TNAP act hi DEA 1, PMI act hi M6P 2.2*, TNAP inh noacc 12.4, PMI activator 1.7 and TNAP inh hiacc 4.5.
For O=C(/C=C/c1ccc(Cl)cc1Cl)Nc1ccc(CN2CCOCC2)cc1 the results were TNAP act hi DEA 1, PMI act hi M6P 0.9, TNAP inh noacc -8.8, PMI activator 0.8 and TNAP inh hiacc -1.7.
For CCOC(=O)C1C(=O)Nc2nc(C)nn2C1c1ccccc1 (stereo not drawn) the results were TNAP act hi DEA 1, PMI act hi M6P 0.8, TNAP inh noacc -1.7, PMI activator 0.8 and TNAP inh hiacc -2.4.
CCSc1cc(C2C(C#N)=C(N)OC(C)=C2C(=O)OC)c(C)o1 (stereo not drawn) was read as TNAP act hi DEA 1, PMI act hi M6P 2*, TNAP inh noacc -9.5, PMI activator 1.5 and TNAP inh hiacc -1.9.
`CCOC(=O)/C=C(/C)N1N=C(c2ccc(OC)cc2)CC1c1cccc([N+](=O)[O-])c1` (stereo not drawn) gave TNAP act hi DEA 1, PMI act hi M6P 2.3*, TNAP inh noacc -19.1, PMI activator 1.6 and TNAP inh hiacc -0.5.
For CC1CN(C(=O)Nc2ccc3c(c2)OCCO3)CC(C)O1 (stereo not drawn) the results were TNAP act hi DEA 1, PMI act hi M6P 1, TNAP inh noacc -9.1, PMI activator 1.1 and TNAP inh hiacc -1.4.
Screening COc1ccc(-c2[nH]ncc2CNCCn2cccn2)c(F)c1 returned TNAP act hi DEA 1, PMI act hi M6P 1.1, TNAP inh noacc 85.3*, PMI activator 1 and TNAP inh hiacc -4.5.
`COc1ccc(NC(=O)N/C=C/c2ccco2)cc1` gave TNAP act hi DEA 1, PMI act hi M6P 2.2*, TNAP inh noacc -0.7, PMI activator 1.8 and TNAP inh hiacc -2.5.
`Cc1csc(NC(=O)c2ccc(C)c(S(=O)(=O)N3CCOCC3)c2)n1` gave TNAP act hi DEA 1, PMI act hi M6P 1, TNAP inh noacc -4.6, PMI activator 1 and TNAP inh hiacc 1.6.
Screening Cc1ccc(-c2noc(CCCC(=O)Nc3cccnc3)n2)cc1 returned TNAP act hi DEA 1.1, PMI act hi M6P 1.1, TNAP inh noacc 6.4, PMI activator 1 and TNAP inh hiacc -5.5.
O=c1c2cc(Cl)ccc2oc2nc3n(c(=O)c12)CCCS3 was read as TNAP act hi DEA 1, PMI act hi M6P 0.9, TNAP inh noacc -11.9, PMI activator 1 and TNAP inh hiacc -3.9.
For COc1ccc(-c2nc(=S)c3ccc4ccccc4c3[nH]2)cc1 the results were TNAP act hi DEA 1, PMI act hi M6P 2.3*, TNAP inh noacc -4.1, PMI activator 1.7 and TNAP inh hiacc 0.2.
